According to ChEMBL document CHEMBL1125287, “Synthesis and antifolate evaluation of the 10-propargyl derivatives of 5-deazafolic acid, 5-deazaaminopterin, and 5-methyl-5-deazaaminopterin” (J Med Chem, 1992):

Tests used:
Dihydrofolate reductase = biological target: T1, Dihydrofolate reductase (Mus musculus, UniProt P00375); assay: The compound was tested for its inhibitory activity against dihydrofolate reductase(DHFR) derived from L1210 cells.; format: cell-based
T1 sequence (P00375 whole entry): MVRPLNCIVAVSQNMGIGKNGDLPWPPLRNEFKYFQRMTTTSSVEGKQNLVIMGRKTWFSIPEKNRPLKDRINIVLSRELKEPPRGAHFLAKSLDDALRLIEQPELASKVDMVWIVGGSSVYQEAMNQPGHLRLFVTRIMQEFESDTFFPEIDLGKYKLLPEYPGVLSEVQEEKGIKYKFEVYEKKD

L1210 [1] = assay: Km value for its transport after influx into L1210 cells; format: functional, cell-based; details: Mus musculus
L1210 [2] = assay: The compound was tested for its growth inhibitory activity against L1210 cells; format: functional, cell-based; details: Mus musculus
Mus musculus [3] = assay: Antitumor effect (36 mg/kg) against EO771 mammary adenocarcinoma in mice measured as average weight change on day 14.; format: functional
Summary of the method: (§1)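 Mice implanted with EO771 mammary adenocarcinoma were dosed once daily for 5 days, starting 1 day after tumor implantation, with 10 mice per group. On day 7 and day 14 the following were recorded: average body weight change in grams, toxic deaths, tumor-free animals and average tumor volume. Volume was calculated as 4/3πr³ in mm³, and T/C is treated/control volume.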

Mus musculus [4] = assay: Antitumor effect (36 mg/kg) against EO771 mammary adenocarcinoma in mice measured as Tumor free/total on day 14.; format: functional; summary of the method: as §1
Mus musculus [5] = assay: Antitumor effect (36 mg/kg) against EO771 mammary adenocarcinoma in mice measured as Tumor free/total on day 7.; format: functional; summary of the method: as §1
Mus musculus [6] = assay: Antitumor effect (36 mg/kg) against EO771 mammary adenocarcinoma in mice measured as T/C(treated/control) on day 14.; format: functional; summary of the method: as §1
Mus musculus [7] = assay: Antitumor effect (36 mg/kg) against EO771 mammary adenocarcinoma in mice measured as T/C(treated/control) on day 7.; format: functional; summary of the method: as §1
Mus musculus [8] = assay: Antitumor effect (36 mg/kg) against EO771 mammary adenocarcinoma in mice measured as Toxic deaths/total on day 14.; format: functional
Summary of the method: (§2)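 EO771 mammary adenocarcinoma implanted in mice, 10 animals per group. Dosing was once daily for 5 days, starting 1 day after tumor implantation. Toxic deaths were counted over the total on the evaluation day (day 7 or day 14), together with average weight change, tumor volume (4/3πr³, treated/control) and tumor-free animals.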

Mus musculus [9] = assay: Antitumor effect (36 mg/kg) against EO771 mammary adenocarcinoma in mice measured as toxic deaths out of 10 mice tested; format: functional; summary of the method: as §2
Mus musculus [10] = assay: Antitumor effect (36 mg/kg) against EO771 mammary adenocarcinoma in mice measured as average weight change on day 7; format: functional; summary of the method: as §1
L1210 [11] = assay: k value for its transport after efflux through L1210 cells; format: functional, Mus musculus
HL-60 = assay: The compound was tested for its growth inhibitory activity against HL60 cells.; format: functional, cell-based; details: Homo sapiens
CCRF S-180 = assay: The compound was tested for its growth inhibitory activity against S180 cells.; format: functional, cell-based; details: Mus musculus
Mus musculus [12] = assay: Antitumor effect (3 mg/kg) against EO771 mammary adenocarcinoma in mice measured as Average weight change on day 14.; format: functional; summary of the method: as §1
Mus musculus [13] = assay: Antitumor effect (3 mg/kg) against EO771 mammary adenocarcinoma in mice measured as Average weight change on day 7.; format: functional; summary of the method: as §1
Mus musculus [14] = assay: Antitumor effect (3 mg/kg) against EO771 mammary adenocarcinoma in mice measured as toxic deaths out of 10 mice tested; format: functional; summary of the method: as §2
Mus musculus [15] = assay: Antitumor effect (3 mg/kg) against EO771 mammary adenocarcinoma in mice measured as Tumor free/total on day 14; format: functional; summary of the method: as §1
Mus musculus [16] = assay: Antitumor effect (3 mg/kg) against EO771 mammary adenocarcinoma in mice measured as Tumor free/total on day 7.; format: functional; summary of the method: as §1
Mus musculus [17] = assay: Antitumor effect (3 mg/kg) against EO771 mammary adenocarcinoma in mice measured as T/C(treated/control) on day 14.; format: functional; summary of the method: as §1
Mus musculus [18] = assay: Antitumor effect (3 mg/kg) against EO771 mammary adenocarcinoma in mice measured as T/C(treated/control) on day 7.; format: functional; summary of the method: as §1
Mus musculus [19] = assay: Antitumor effect (3 mg/kg) against EO771 mammary adenocarcinoma in mice measured as Toxic deaths/total on day 14.; format: functional; summary of the method: as §2
Thymidylate synthase [20] = biological target: T2, Thymidylate synthase (Lactobacillus casei, UniProt P00469); assay: The compound was tested for its inhibitory activity (IC50) against thymidylate synthase(TS) derived from Lactobacillus casei; design: species or system Lacticaseibacillus casei
T2 sequence (P00469 whole entry): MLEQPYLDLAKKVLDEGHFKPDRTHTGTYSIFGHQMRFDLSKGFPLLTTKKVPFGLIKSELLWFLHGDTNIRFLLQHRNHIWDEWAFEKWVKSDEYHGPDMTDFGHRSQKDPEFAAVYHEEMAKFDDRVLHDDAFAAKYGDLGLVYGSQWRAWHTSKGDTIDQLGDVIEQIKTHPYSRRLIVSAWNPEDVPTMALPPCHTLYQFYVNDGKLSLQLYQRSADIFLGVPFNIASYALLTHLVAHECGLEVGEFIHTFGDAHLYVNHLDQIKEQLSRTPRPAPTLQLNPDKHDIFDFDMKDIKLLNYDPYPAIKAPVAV

Thymidylate synthase [21] = biological target: T3, Thymidylate synthase (Homo sapiens, UniProt P04818); assay: The compound was tested for its inhibitory activity against thymidylate synthase(TS) derived from K562 cells.; format: cell-based
Thymidylate synthase [22] = biological target: T3, Thymidylate synthase; assay: The compound was tested for its inhibitory activity against thymidylate synthase(TS) derived from H35F/F cells.

T3 sequence (P04818 whole entry): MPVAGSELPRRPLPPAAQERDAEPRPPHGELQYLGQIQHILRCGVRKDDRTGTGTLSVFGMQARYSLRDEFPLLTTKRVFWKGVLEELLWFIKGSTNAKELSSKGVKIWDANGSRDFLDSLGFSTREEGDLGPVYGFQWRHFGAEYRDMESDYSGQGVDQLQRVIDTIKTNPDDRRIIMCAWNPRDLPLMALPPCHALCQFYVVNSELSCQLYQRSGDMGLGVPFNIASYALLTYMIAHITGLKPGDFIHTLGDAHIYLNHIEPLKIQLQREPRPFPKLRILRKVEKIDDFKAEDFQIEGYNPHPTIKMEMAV

Question: With `C#CCN(Cc1cnc2nc(N)nc(N)c2c1C)c1ccc(C(=O)NC(CCC(=O)O)C(=O)O)cc1` (stereo not given) as the molecule, how does the Ki (Dihydrofolate reductase) read?
Answer: The Ki was 6.87 pM.

Question: What about the Km (L1210 [1]) of the same molecule?
Answer: The Km was 0.57 µM.

Question: What about the IC50 (L1210 [2]) of the same molecule?
Answer: The IC50 was 0.00013 µM.

Question: And the AWC (Mus musculus [3])?
Answer: The AWC was -0.6 g.

Question: What about the Tumor free/total (Mus musculus [4]) of the same molecule?
Answer: The Tumor free/total was 2.

Question: What about the Tumor free/total (Mus musculus [5]) of the same molecule?
Answer: The Tumor free/total was 2.

Question: What about the T/C (Mus musculus [6]) of the same molecule?
Answer: Its T/C is 0.08.

Question: And the T/C (Mus musculus [7])?
Answer: The T/C was 0.09.

Question: And the Deaths/total (Mus musculus [8])?
Answer: Its Deaths/total is 0.

Question: What about the Toxic deaths (Mus musculus [9]) of the same molecule?
Answer: The Toxic deaths was 0.

Question: What about the AWC (Mus musculus [10]) of the same molecule?
Answer: The AWC was -1.9 g.

Question: And the k (L1210 [11])?
Answer: The k was 0.24 min⁻¹.

Question: `C#CCN(Cc1ccc2[nH]c(N)nc(=O)c2c1)c1ccc(C(=O)NC(CCC(=O)O)C(=O)O)cc1` (stereo not given) was tested. Which IC50 (HL-60) did it give?
Answer: The IC50 was 5.29 µM.

Question: And the IC50 (L1210 [2])?
Answer: The IC50 was 2.61 µM.

Question: And the IC50 (CCRF S-180)?
Answer: The IC50 was 1.97 µM.

Question: Which Ki (Dihydrofolate reductase) does the source give for `C#CCN(Cc1cnc2nc(N)nc(N)c2c1)c1ccc(C(=O)NC(CCC(=O)O)C(=O)O)cc1` (stereo not given) here?
Answer: Its Ki is 5.85 pM.

Question: And the Km (L1210 [1])?
Answer: Its Km is 1.8 µM.

Question: And the IC50 (L1210 [2])?
Answer: Its IC50 is 0.00064 µM.

Question: What about the k (L1210 [11]) of the same molecule?
Answer: The k was 0.23 min⁻¹.

Question: Which results are given for `CN(Cc1cnc2nc(N)nc(N)c2n1)c1ccc(C(=O)N[C@@H](CCC(=O)O)C(=O)O)cc1` [METHOTREXATE]?
Answer: Km (L1210 [1]): 4.86 µM; AWC (Mus musculus [12]): 0.8 g; AWC (Mus musculus [13]): -0.4 g; Toxic deaths (Mus musculus [14]): 0; Tumor free/total (Mus musculus [15]): 0; Tumor free/total (Mus musculus [16]): 0; T/C (Mus musculus [17]): 0.79; T/C (Mus musculus [18]): 0.74; k (L1210 [11]): 0.21 min⁻¹; Deaths/total (Mus musculus [19]): 0

Question: With `C#CCN(Cc1cnc2nc(N)[nH]c(=O)c2n1)c1ccc(C(=O)NC(CCC(=O)O)C(=O)O)cc1` (stereo not given) as the molecule, how does the IC50 (Thymidylate synthase [20]) read?
Answer: Its IC50 is 3.9 µM.

Question: `C#CCN(Cc1ccc2nc(N)nc(O)c2n1)c1ccc(C(=O)NC(CCC(=O)O)C(=O)O)cc1` (stereo not given) was tested. Which IC50 (Thymidylate synthase [21]) did it give?
Answer: The IC50 was 2.4 µM.

Question: How did the IC50 (HL-60) turn out when `C#CCN(Cc1cnc2nc(N)nc(O)c2c1)c1ccc(C(=O)NC(CCC(=O)O)C(=O)O)cc1` (stereo not given) was run?
Answer: The IC50 was 0.721 µM.

Question: And the IC50 (L1210 [2])?
Answer: Its IC50 is 1.5 µM.

Question: And the IC50 (CCRF S-180)?
Answer: The IC50 was 2.35 µM.

Question: What about the IC50 (Thymidylate synthase [22]) of the same molecule?
Answer: The IC50 was 0.09 µM.
